Reference: ChEMBL document CHEMBL2176944, “2-(3-Oxo-1,3-diphenylpropyl)malonic acids as potent allosteric ligands of the PIF pocket of phosphoinositide-dependent kinase-1: development and prodrug concept” (J Med Chem, 2012)
pEC50, pKd: −log10 of the molar value. Each block holds one compound with its values, some of them ahead of it. The source made the active and inactive calls. The rule behind the calls is not given here.

Columns and labels:
[1] = target: T1, 3-phosphoinositide-dependent protein kinase 1 (Homo sapiens) (UniProt O15530); test: Activation of PDK1 using KTFCGTPEYLAPEVRR as substrate and [gamma32P]-ATP/Mg2+ by phosphor imaging analysis relative to control
T1 sequence (whole entry): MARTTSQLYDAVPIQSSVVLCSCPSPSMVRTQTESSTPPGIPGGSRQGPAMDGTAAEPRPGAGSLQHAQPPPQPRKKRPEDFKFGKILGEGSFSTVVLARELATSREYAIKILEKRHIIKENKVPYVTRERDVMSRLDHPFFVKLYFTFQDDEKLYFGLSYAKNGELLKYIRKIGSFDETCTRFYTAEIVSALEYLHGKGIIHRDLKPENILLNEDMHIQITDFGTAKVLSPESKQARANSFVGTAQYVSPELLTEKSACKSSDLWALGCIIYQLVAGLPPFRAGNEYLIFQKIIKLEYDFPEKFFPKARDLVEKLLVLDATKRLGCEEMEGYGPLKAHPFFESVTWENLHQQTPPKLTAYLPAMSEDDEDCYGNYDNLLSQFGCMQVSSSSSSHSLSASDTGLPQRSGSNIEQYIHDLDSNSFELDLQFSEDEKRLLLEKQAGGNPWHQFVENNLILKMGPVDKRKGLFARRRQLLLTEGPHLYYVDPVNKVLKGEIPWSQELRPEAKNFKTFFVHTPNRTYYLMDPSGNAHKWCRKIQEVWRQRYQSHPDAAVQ
Summary of the method: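 Radioactive kinase assay with 0.25 μM PDK1 and [γ32P]ATP. Phosphorylated peptide was captured on P81 phosphocellulose paper and detected by phosphorimaging. Activation is expressed relative to DMSO control (=100%). AC50 is the concentration giving half-maximal activation. Values are the mean of at least two independent experiments.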

[2] = target: Ribosomal protein S6 kinase beta-1 (Homo sapiens) (UniProt P23443); test: Activation of S6K1 at 50 uM relative to control
[3] = target: T2, Protein kinase C zeta type (Homo sapiens) (UniProt Q05513); test: Activation of PKCzeta at 50 uM relative to control
T2 sequence (whole entry): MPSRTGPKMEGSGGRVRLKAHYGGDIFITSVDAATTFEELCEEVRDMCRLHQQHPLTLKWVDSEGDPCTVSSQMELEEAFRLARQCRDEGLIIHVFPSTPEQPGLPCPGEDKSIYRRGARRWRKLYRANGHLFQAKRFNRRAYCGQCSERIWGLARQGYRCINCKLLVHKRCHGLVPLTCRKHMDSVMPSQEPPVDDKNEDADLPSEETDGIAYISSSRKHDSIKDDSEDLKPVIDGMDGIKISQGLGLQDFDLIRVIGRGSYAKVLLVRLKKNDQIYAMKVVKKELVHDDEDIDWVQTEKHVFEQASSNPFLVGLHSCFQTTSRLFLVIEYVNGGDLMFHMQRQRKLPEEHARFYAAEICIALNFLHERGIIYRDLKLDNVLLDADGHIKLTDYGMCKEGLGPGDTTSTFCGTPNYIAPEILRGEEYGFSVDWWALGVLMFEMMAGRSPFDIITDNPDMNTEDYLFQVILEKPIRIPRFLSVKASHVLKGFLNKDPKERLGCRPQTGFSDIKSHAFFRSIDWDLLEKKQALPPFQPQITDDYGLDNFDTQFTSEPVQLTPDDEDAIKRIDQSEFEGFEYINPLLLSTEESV

[4] = Activation of PKA at 50 uM relative to control
[5] = target: Serine/threonine-protein kinase N2 (Homo sapiens) (UniProt Q16513); test: Activation of PRK2 at 50 uM relative to control
[6] = target: T2, Protein kinase C zeta type (Homo sapiens); test: Activation of PKCzeta at 2 uM relative to control
[7] = target: T3, Serine/threonine-protein kinase Sgk1 (Homo sapiens) (UniProt O00141); test: Activation of SGK at 50 uM relative to control
T3 sequence (whole entry): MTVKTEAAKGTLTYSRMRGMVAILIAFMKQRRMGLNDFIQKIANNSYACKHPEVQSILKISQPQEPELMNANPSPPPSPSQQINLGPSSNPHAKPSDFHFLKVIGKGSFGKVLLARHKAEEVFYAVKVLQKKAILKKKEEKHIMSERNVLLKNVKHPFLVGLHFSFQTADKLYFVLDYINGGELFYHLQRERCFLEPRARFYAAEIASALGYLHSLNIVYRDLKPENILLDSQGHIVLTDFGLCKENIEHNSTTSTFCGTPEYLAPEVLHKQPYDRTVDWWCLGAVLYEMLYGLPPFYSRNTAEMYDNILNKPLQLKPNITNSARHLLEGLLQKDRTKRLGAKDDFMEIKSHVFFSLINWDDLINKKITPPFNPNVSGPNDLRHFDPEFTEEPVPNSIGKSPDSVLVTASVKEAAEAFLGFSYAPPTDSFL

[8] = target: Serine/threonine-protein kinase N2 (Homo sapiens) (UniProt Q16513); test: Activation of PRK2 at 2 uM relative to control
[9] = target: Ribosomal protein S6 kinase beta-1 (Homo sapiens) (UniProt P23443); test: Activation of S6K1 at 2 uM relative to control
[10] = target: T3, Serine/threonine-protein kinase Sgk1 (Homo sapiens); test: Activation of SGK at 2 uM relative to control
[11] = Activation of PKA at 2 uM relative to control
[12] = target: RAC-alpha serine/threonine-protein kinase (Homo sapiens) (UniProt P31749); test: Activation of PKBalpha at 50 uM relative to control
[13] = target: RAC-alpha serine/threonine-protein kinase (Homo sapiens) (UniProt P31749); test: Activation of PKBalpha at 2 uM relative to control
[14] = target: T4, 3-phosphoinositide-dependent protein kinase 1 (Homo sapiens, UniProt O15530); test: Increase in thermal stability of PDK1 by differential scanning fluorimetry
T4 sequence (O15530 whole entry): T1 sequence (whole entry)
Summary of the method: (§1)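 PDK1 (1 μM) in 10 mM HEPES pH 7.5, 150 mM NaCl, 1 mM DTT and 1/1000 SYPRO Orange, with ligand at 1% final DMSO, was heated from 25–70 °C in 0.3 °C steps. Tm came from a Boltzmann fit, and ΔTm is relative to DMSO control, each point from duplicates. EC50 was fitted from ΔTm versus concentration, along with the concentration giving a 1.5 °C shift.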

[15] = target: T1, 3-phosphoinositide-dependent protein kinase 1 (Homo sapiens); test: Increase in thermal stability of PDK1 assessed as concentration required to increase 1.5 degC thermal stability by differential scanning fluorimetry; summary of the method: as §1
[16] = target: T1, 3-phosphoinositide-dependent protein kinase 1 (Homo sapiens); test: Increase in thermal stability of PDK1 by differential scanning fluorimetry relative to control; summary of the method: as §1
[17] = Activation of MSK at 2 uM relative to control
[18] = Activation of MSK at 50 uM relative to control
[19] = Activation of RSK at 50 uM relative to control
L6 = test: Cellular uptake in rat L6 cells at 20 uM up to 100 mins by mass spectroscopy analysis; assay type: ADME, cell-based; conditions: l6, 100 min
[20] = Activation of RSK at 2 uM relative to control
[21] = target: T4, 3-phosphoinositide-dependent protein kinase 1; test: Binding affinity to PDK1

Sequence of RAC-alpha serine/threonine-protein kinase (Homo sapiens) (P31749 whole entry): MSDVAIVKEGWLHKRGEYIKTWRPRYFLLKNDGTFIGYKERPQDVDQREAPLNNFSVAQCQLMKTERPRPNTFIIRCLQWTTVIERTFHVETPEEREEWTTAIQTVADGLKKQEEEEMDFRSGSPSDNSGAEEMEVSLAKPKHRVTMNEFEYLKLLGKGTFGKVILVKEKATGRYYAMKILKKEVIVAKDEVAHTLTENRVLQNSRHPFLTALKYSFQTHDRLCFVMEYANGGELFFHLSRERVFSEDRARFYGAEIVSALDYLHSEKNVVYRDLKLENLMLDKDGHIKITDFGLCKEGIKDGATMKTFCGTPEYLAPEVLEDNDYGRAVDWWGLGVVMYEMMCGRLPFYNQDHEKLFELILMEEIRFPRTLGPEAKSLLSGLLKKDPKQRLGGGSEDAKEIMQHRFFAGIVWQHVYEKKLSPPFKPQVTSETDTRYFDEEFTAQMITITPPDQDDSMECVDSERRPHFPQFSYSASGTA
Sequence of Serine/threonine-protein kinase N2 (Homo sapiens) (Q16513 whole entry, looked up): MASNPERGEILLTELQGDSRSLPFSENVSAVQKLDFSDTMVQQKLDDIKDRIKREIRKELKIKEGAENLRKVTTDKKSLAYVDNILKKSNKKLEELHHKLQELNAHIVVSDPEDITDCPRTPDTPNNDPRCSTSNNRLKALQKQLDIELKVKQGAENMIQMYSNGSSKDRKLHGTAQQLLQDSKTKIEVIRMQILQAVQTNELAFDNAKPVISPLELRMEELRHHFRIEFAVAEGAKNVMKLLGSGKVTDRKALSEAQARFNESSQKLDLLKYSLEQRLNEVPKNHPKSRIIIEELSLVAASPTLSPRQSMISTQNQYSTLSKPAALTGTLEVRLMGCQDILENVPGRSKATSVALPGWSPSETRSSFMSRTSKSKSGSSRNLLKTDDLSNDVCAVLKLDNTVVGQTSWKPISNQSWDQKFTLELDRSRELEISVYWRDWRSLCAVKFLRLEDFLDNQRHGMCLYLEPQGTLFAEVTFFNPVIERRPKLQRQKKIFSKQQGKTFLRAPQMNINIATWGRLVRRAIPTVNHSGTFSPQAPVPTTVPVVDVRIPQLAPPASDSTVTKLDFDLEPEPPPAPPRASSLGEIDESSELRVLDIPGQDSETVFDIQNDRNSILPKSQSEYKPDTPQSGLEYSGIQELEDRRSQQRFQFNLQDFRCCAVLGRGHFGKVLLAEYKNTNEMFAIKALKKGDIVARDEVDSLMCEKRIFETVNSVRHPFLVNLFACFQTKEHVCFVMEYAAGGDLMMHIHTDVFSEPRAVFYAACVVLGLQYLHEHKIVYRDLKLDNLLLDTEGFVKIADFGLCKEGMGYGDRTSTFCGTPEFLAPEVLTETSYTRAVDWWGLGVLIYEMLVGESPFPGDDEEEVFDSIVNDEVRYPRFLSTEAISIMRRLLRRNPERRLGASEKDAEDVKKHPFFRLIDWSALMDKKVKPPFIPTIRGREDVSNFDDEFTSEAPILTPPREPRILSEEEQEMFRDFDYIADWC
Sequence of Ribosomal protein S6 kinase beta-1 (Homo sapiens) (P23443 whole entry, looked up): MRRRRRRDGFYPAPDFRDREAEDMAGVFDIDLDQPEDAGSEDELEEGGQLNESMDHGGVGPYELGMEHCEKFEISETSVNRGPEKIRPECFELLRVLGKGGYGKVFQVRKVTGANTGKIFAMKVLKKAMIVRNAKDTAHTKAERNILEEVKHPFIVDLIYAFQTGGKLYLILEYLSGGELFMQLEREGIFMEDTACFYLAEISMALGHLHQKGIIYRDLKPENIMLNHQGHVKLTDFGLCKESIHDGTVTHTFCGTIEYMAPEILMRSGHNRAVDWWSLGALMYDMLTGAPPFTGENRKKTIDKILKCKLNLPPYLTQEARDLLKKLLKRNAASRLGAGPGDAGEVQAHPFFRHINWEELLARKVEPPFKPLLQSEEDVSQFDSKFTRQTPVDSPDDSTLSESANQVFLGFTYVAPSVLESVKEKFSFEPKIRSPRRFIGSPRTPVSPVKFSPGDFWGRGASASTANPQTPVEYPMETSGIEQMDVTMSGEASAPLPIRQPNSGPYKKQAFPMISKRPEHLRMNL

Compound: O=C(C[C@@H](c1ccccc1)C(C(=O)O)C(=O)O)c1ccc(C(F)(F)F)cc1
max activation [1]: 2

Compound: O=C(C[C@H](c1ccccc1)C(C(=O)O)C(=O)O)c1ccc(C(F)(F)F)cc1
max activation [1]: 5.5

Compound: O=C(O)/C=C(/CCc1ccc(Cl)cc1)c1ccccc1
Activity [2]: 84%
Activity [3]: inactive
Activity [4]: 74%
Activity [5]: inactive
Activity [6]: inactive
Activity [7]: inactive
Activity [8]: inactive
Activity [9]: inactive
Activity [10]: inactive
Activity [11]: inactive
Activity [12]: inactive
Activity [13]: inactive

Compound: O=C(CC(c1ccc2ccccc2c1)C(C(=O)O)C(=O)O)c1ccc(I)cc1 (racemic)
pEC50 [14]: 4.89
Activity [15]: 18.9 µM
max activation [1]: 3.6
ΔTm [16]: 2.4 °C

Compound: O=C(CC(c1ccccc1)C(C(=O)O)C(=O)O)c1ccc2c(c1)[nH]c1ccccc12 (racemic)
pEC50 [14]: 4.52
Activity [15]: 18.2 µM
max activation [1]: 3.6
ΔTm [16]: 4.9 °C

Compound: CCc1ccc(C(=O)CC(c2ccc(Cl)cc2)C(C(=O)O)C(=O)O)cc1 (racemic)
max activation [1]: 3

Compound: COc1ccc2cc(C(=O)CC(c3ccccc3)C(C(=O)O)C(=O)O)ccc2c1 (racemic)
max activation [1]: 3.6

Compound: O=C(CC(c1ccc(Cl)cc1)C(C(=O)O)C(=O)O)c1ccc(Br)cc1 (racemic)
max activation [1]: 3

Compound: O=C(CC(c1ccc(Cl)cc1)C(C(=O)O)C(=O)O)c1ccc(C(F)(F)F)cc1 (racemic)
max activation [1]: 3.5

Compound: O=C(CC(c1ccc(Cl)cc1)C(C(=O)O)C(=O)O)c1ccc(I)cc1 (racemic)
max activation [1]: 3.8

Compound: O=C(CC(c1ccc2ccccc2c1)C(C(=O)O)C(=O)O)c1ccc2ccccc2c1 (racemic)
max activation [1]: 4.8

Compound: O=C(CC(c1ccccc1)C(C(=O)O)C(=O)O)c1c[nH]c2ccccc12 (racemic)
max activation [1]: 3

Compound: O=C(CC(c1ccccc1)C(C(=O)O)C(=O)O)c1ccc(Br)cc1 (racemic)
max activation [1]: 3.7

Compound: O=C(CC(c1ccccc1)C(C(=O)O)C(=O)O)c1ccc(Cl)cc1 (racemic)
Activity [2]: 47%
Activity [3]: inactive
Activity [17]: inactive
Activity [4]: inactive
Activity [5]: inactive
Activity [6]: inactive
Activity [7]: inactive
Activity [18]: inactive
max activation [1]: 4
Activity [8]: inactive
Activity [9]: 84%
Activity [10]: inactive
Activity [11]: inactive
Activity [12]: inactive
Activity [19]: 160%
Activity [13]: inactive
Activity [20]: inactive

Compound: O=C(CC(c1ccccc1)C(C(=O)O)C(=O)O)c1ccc2c(ccc3ccccc32)c1 (racemic)
max activation [1]: 3.7

Compound: O=C(CC(c1ccccc1)C(C(=O)O)C(=O)O)c1ccc2ccccc2c1 (racemic)
max activation [1]: 4

Compound: O=C(O)CC(CC(=O)c1ccc(Br)cc1)c1ccccc1 (racemic)
max activation [1]: 2

Compound: O=C(O)CC(CC(=O)c1ccc(C(F)(F)F)cc1)c1ccc(Cl)cc1 (racemic)
max activation [1]: inactive

Compound: O=C(O)CC(CC(=O)c1ccc(C(F)(F)F)cc1)c1ccccc1 (racemic)
max activation [1]: 4

Compound: O=C(O)CC(CC(=O)c1ccc(Cl)cc1)c1ccc(Cl)cc1 (racemic)
max activation [1]: inactive

Compound: O=C(O)CC(CC(=O)c1ccc(Cl)cc1)c1ccccc1 (racemic)
max activation [1]: 3

Compound: O=C(O)CC(CC(=O)c1ccc(I)cc1)c1ccc(Cl)cc1 (racemic)
max activation [1]: 2.5

Compound: O=C(O)CC(CC(=O)c1ccc2cc(O)ccc2c1)c1ccccc1 (racemic)
max activation [1]: 3

Compound: O=C(O)CC(CC(=O)c1ccc2ccccc2c1)c1ccc2ccccc2c1 (racemic)
max activation [1]: 3.4

Compound: O=C(O)CC(CC(=O)c1ccc2ccccc2c1)c1ccccc1 (racemic)
max activation [1]: 2.5

Compound: O=C(O)CC(CC(=O)c1cccc(Cl)c1)c1ccccc1 (racemic)
max activation [1]: 2.5

Compound: H-REPRILSEEEQEMFRDFDYIADWC-OH
pEC50 [14]: 4.85
Activity [15]: 3.1 µM
pKd [21]: 7.37
max activation [1]: 3.4
ΔTm [16]: 7.3 °C

Now from value to compound:

Activity [2]: 46%
pEC50 [14]: 4.07
Activity [15]: 67.6 µM
Activity [3]: inactive
Activity [17]: inactive
Activity [4]: 80%
Activity [5]: inactive
Activity [6]: inactive
Activity [7]: inactive
Activity [18]: inactive
max activation [1]: 5.5
Activity [8]: inactive
Activity [9]: 82%
ΔTm [16]: 3.9 °C
Activity [10]: inactive
Activity [11]: inactive
Activity [12]: inactive
Activity [19]: 140%
Drug uptake (L6): Not Active
Activity [13]: inactive
Activity [20]: inactive
Compound: O=C(CC(c1ccccc1)C(C(=O)O)C(=O)O)c1ccc(C(F)(F)F)cc1 (racemic)

pEC50 [14]: 4.22
Activity [15]: 30.9 µM
max activation [1]: 4
ΔTm [16]: 5.2 °C
Compound: O=C(CC(c1ccccc1)C(C(=O)O)C(=O)O)c1ccc(I)cc1 (racemic)

max activation [1]: 2
Compound: CCc1ccc(C(=O)CC(CC(=O)O)c2ccccc2)cc1 (racemic)

max activation [1]: 5
Compound: CCc1ccc(C(=O)CC(c2ccccc2)C(C(=O)O)C(=O)O)cc1 (racemic)

max activation [1]: inactive
Compound: O=C(CC(c1cc(-c2ccccc2)cs1)C(C(=O)O)C(=O)O)c1ccc(C(F)(F)F)cc1 (racemic)

max activation [1]: 2
Compound: O=C(CC(c1ccc(Cl)cc1)C(C(=O)O)C(=O)O)c1ccc(Cl)cc1 (racemic)

max activation [1]: inactive
Compound: O=C(CC(c1ccc(Cl)cc1)C(C(=O)O)C(=O)O)c1ccc(O)cc1 (racemic)

max activation [1]: 7
Compound: O=C(CC(c1ccccc1)C(C(=O)O)C(=O)O)c1ccc(Oc2ccccc2)cc1 (racemic)

max activation [1]: 2.6
Compound: O=C(CC(c1ccccc1)C(C(=O)O)C(=O)O)c1cccc(Cl)c1 (racemic)

max activation [1]: 4
Compound: O=C(O)CC(CC(=O)c1ccc(I)cc1)c1ccccc1 (racemic)

max activation [1]: 2.8
Compound: O=C(O)CC(CC(=O)c1ccc(Oc2ccccc2)cc1)c1ccccc1 (racemic)

max activation [1]: 1.5
Compound: O=C(O)CC(CC(=O)c1ccc2c(ccc3ccccc32)c1)c1ccccc1 (racemic)
